Experimental data as given in ChEMBL document CHEMBL1149069, “SB-202742, a novel beta-lactamase inhibitor isolated from Spondias mombin” (J Nat Prod, 1994).
In brackets after ≈: the same amount, converted by molar mass. Activity calls are given as the source filed them. No cut-off for these calls is given here.

Tests used:
[1] = Inhibition of Escherichia coli K-12 beta-lactamase OXA1 assessed as inhibition of nitrocefin hydrolysis pre-incubated for 5 mins by microtiter plate assay
Bacillus subtilis = assay: Antimicrobial activity against Bacillus subtilis ATCC 6633 by microtiter method; format: functional
Summary of the method: (§1)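 Broth microdilution MIC in Oxoid nutrient broth No. 2. Inoculum was a 1/500 dilution of an overnight broth culture, and plates were incubated overnight at 37°.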

Pseudomonas aeruginosa = assay: Antimicrobial activity against Pseudomonas aeruginosa 1771P by microtiter method; format: functional; summary of the method: as §1
[2] = target: Beta-lactamase (Staphylococcus aureus) (UniProt P00807); assay: Inhibition of Staphylococcus aureus Russell beta-lactamase assessed as inhibition of nitrocefin hydrolysis up to 567 ug/ml pre-incubated for 5 mins by microtiter plate assay
Summary of the method: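 Inhibitor was pre-incubated with the enzyme for 5 min at 37°, then hydrolysis of 200 µM nitrocefin was read on a microtiter plate reader. Inhibitor was tested at concentrations up to 567 µg/ml.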

Proteus mirabilis = assay: Antimicrobial activity against Proteus mirabilis C977 by microtiter method; format: functional; summary of the method: as §1
Streptococcus pyogenes = assay: Antimicrobial activity against Streptococcus pyogenes CN 10 after overnight incubation by Todd Hewitt broth dilution method; format: functional
Summary of the method: (§2)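 Broth microdilution MIC in Todd Hewitt broth. Inoculum was a 1/500 dilution of an overnight broth culture, and plates were incubated overnight at 37°.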

Klebsiella pneumoniae = assay: Antimicrobial activity against Klebsiella pneumoniae A by microtiter method; format: functional; summary of the method: as §1
Serratia marcescens = assay: Antimicrobial activity against Serratia marcescens US32 by microtiter method; format: functional; summary of the method: as §1
Beta-lactamase [3] = target: T1, Beta-lactamase (Proteus mirabilis, UniProt P30897); assay: Inhibition of Proteus mirabilis C889 beta-lactamase assessed as inhibition of nitrocefin hydrolysis preincubated for 5 mins by microtiter plate assay
T1 sequence (P30897 whole entry): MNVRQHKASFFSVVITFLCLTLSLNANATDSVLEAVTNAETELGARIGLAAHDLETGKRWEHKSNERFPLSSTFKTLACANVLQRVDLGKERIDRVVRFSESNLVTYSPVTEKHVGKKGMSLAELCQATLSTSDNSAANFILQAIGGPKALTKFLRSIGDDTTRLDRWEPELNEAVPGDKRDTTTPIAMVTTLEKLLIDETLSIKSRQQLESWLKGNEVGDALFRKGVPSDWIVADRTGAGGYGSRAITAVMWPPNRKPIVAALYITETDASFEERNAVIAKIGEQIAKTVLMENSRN

Staphylococcus aureus [4] = assay: Antimicrobial activity against Staphylococcus aureus Russell by microtiter method; format: functional; summary of the method: as §1
Staphylococcus aureus [5] = assay: Antimicrobial activity against Staphylococcus aureus Oxford by microtiter method; format: functional; summary of the method: as §1
Beta-lactamase TEM = Beta-lactamase TEM (Escherichia coli, UniProt P62593); assay: Inhibition of Escherichia coli JT4 beta-lactamase TEM1 assessed as inhibition of nitrocefin hydrolysis preincubated for 5 mins by microtiter plate assay
Summary of the method: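 Inhibitor was pre-incubated with enzyme for 5 min at 37° before each determination. Enzyme classification follows Bush.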

[6] = Inhibition of Escherichia coli K-12 beta-lactamase PSE-4 assessed as inhibition of nitrocefin hydrolysis preincubated for 5 mins by microtiter plate assay
Enterococcus faecalis = assay: Antimicrobial activity against Streptococcus faecalis 1 by microtiter method; format: functional; summary of the method: as §1
Beta-lactamase [7] = target: Beta-lactamase (Enterobacter cloacae, UniProt P05364); assay: Inhibition of Enterobacter cloacae P99 beta-lactamase assessed as inhibition of nitrocefin hydrolysis pre-incubated for 5 mins by microtiter plate assay
Escherichia coli = assay: Antimicrobial activity against Escherichia coli NCTC-10418 by microtiter method; format: functional; summary of the method: as §1
Enterobacter cloacae = assay: Antimicrobial activity against Enterobacter cloacae N1 by microtiter method; format: functional; summary of the method: as §1
Staphylococcus aureus [8] = assay: Antimicrobial activity against Staphylococcus aureus Smith by microtiter method; format: functional; summary of the method: as §1
Streptococcus pneumoniae = assay: Antimicrobial activity against Streptococcus pneumoniae PU7 after overnight incubation by Todd Hewitt broth dilution method; format: functional; summary of the method: as §2
Beta-lactamase [9] = target: Beta-lactamase (Pseudomonas aeruginosa (strain ATCC 15692 / PAO1 / 1C / PRS 101 / LMG12228), UniProt P24735); assay: Inhibition of Pseudomonas aeruginosa A beta-lactamase assessed as inhibition of nitrocefin hydrolysis preincubated for 5 mins by microtiter plate assay
[10] = tested on: Staphylococcus epidermidis; assay: Antimicrobial activity against Staphylococcus epidermidis NCTC 11047 by microtiter method; format: functional; summary of the method: as §1
[11] = tested on: Staphylococcus saprophyticus; assay: Antimicrobial activity against Staphylococcus saprophyticus Fl2 by microtiter method; format: functional; summary of the method: as §1

Sequence of Beta-lactamase TEM (P62593 whole entry): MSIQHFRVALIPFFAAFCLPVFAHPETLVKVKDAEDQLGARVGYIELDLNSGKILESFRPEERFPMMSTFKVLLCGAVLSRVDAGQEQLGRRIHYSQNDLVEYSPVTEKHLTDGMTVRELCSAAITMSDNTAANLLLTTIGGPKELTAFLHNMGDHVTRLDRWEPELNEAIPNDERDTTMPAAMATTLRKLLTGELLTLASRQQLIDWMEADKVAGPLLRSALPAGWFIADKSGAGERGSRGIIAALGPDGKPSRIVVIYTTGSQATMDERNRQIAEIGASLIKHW
Sequence of Beta-lactamase (Pseudomonas aeruginosa (strain ATCC 15692 / PAO1 / 1C / PRS 101 / LMG12228), UniProt P24735) (P24735 whole entry): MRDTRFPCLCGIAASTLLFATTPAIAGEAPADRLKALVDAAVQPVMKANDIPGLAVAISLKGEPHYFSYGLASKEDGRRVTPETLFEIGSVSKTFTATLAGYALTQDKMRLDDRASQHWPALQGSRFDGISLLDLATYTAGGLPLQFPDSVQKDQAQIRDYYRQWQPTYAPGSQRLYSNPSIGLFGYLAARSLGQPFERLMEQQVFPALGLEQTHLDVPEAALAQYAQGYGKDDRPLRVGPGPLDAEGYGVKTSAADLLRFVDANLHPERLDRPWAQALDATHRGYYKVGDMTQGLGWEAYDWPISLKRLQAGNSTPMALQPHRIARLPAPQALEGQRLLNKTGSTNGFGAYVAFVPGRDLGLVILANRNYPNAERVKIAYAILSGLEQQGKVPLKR
Sequence of Beta-lactamase (Enterobacter cloacae, UniProt P05364) (P05364 whole entry): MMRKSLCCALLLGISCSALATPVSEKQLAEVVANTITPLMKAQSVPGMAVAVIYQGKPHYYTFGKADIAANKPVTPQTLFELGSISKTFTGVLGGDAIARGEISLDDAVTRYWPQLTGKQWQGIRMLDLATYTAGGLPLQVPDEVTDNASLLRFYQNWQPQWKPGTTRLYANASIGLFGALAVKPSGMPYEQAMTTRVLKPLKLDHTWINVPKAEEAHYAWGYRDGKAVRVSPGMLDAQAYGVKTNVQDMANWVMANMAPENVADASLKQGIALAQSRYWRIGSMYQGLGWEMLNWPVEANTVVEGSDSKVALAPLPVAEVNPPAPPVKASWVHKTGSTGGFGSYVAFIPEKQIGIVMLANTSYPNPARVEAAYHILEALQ
Sequence of Beta-lactamase (Staphylococcus aureus) (P00807 whole entry): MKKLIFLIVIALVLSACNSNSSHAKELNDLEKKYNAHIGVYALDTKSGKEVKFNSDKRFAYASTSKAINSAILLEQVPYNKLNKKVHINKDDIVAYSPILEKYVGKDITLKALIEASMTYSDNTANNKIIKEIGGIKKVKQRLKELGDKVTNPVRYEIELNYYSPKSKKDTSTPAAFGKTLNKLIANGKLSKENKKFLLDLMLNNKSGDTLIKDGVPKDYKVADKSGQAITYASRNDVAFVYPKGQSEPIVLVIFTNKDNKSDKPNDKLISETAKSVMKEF

O=C(O)[C@H]1/C(=C/CO)O[C@@H]2CC(=O)N21 [CLAVULANIC ACID]
IC50 [1]: 0.35 µg/mL (≈ 1.76 µM)

CC/C=C\C/C=C\C/C=C\CCCCCCCc1cccc(O)c1C(=O)O
MIC (Bacillus subtilis): 4 µg/mL (≈ 10.8 µM)
MIC (Pseudomonas aeruginosa): > 256 µg/mL
Activity [2]: inactive
MIC (Proteus mirabilis): > 256 µg/mL
MIC (Streptococcus pyogenes): 2 µg/mL (≈ 5.4 µM)
MIC (Klebsiella pneumoniae): > 256 µg/mL
MIC (Serratia marcescens): > 256 µg/mL
IC50 (Beta-lactamase [3]): 300 µM
MIC (Staphylococcus aureus [4]): 32 µg/mL (≈ 86.4 µM)
IC50 [1]: 79.7 µg/mL (≈ 215 µM)
MIC (Staphylococcus aureus [5]): 8 µg/mL (≈ 21.6 µM)
IC50 (Beta-lactamase TEM): 13.5 µM
IC50 [6]: 10.1 µg/mL (≈ 27.3 µM)
MIC (Enterococcus faecalis): 0.25 µg/mL (≈ 0.675 µM)
IC50 (Beta-lactamase [7]): 44.5 µM
MIC (Escherichia coli): > 256 µg/mL
MIC (Enterobacter cloacae): > 256 µg/mL
MIC (Staphylococcus aureus [8]): 2 µg/mL (≈ 5.4 µM)
MIC (Streptococcus pneumoniae): 2 µg/mL (≈ 5.4 µM)
IC50 (Beta-lactamase [9]): 109 µM
MIC [10]: 2 µg/mL (≈ 5.4 µM)
MIC [11]: 2 µg/mL (≈ 5.4 µM)
